# Experimental data: ChEMBL document CHEMBL4138228, “Substituted carbamothioic amine-1-carbothioic thioanhydrides as novel trichomonicidal fungicides: Design, synthesis, and biology” (Eur J Med Chem, 2018)
# Columns and labels:
# Candida albicans [1] = assay: Antifungal activity against Candida albicans ATCC 10231 after 48 hrs by broth microdilution method; type: functional; conditions: ATCC 10231, 48 h
# Outline: (§1)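 Broth microdilution per NCCLS guidelines in MOPS-buffered RPMI 1640; starting inoculum 1-5 x 10^3 CFU/mL; plates incubated at 35 °C; MIC recorded after 48 h; fluconazole as reference; experiments repeated three times.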
# [2] = Selectivity index, ratio of IC50 for human HeLa cells to MIC for metronidazole-resistant Trichomonas vaginalis CDC085 ATCC 50143; type: toxicity; conditions: read-out: Selectivity Index
# Candida albicans [3] = assay: Antifungal activity against Candida albicans patient isolate after 48 hrs by broth microdilution method; type: functional; outline: as §1
# Candida albicans [4] = assay: Antifungal activity against Candida albicans MTCC 183 after 48 hrs by broth microdilution method; type: functional; conditions: MTCC 183, 48 h; outline: as §1
# HeLa = assay: Cytotoxicity against human HeLa cells after 24 hrs by MTT assay; type: cell-based
# Sporothrix schenckii = assay: Antifungal activity against Sporothrix schenckii after 48 hrs by broth microdilution method; type: functional; outline: as §1
# [5] = system: Trichophyton mentagrophytes; assay: Antifungal activity against Trichophyton mentagrophytes after 48 hrs by broth microdilution method; type: functional; outline: as §1
# Trichomonas vaginalis [6] = assay: Antitrichomonas activity against metronidazole-susceptible Trichomonas vaginalis assessed as decrease in cell viability after 48 hrs by trypan blue exclusion method; type: functional
# Candida albicans [7] = assay: Antifungal activity against Candida albicans ATCC 66027 after 48 hrs by broth microdilution method; type: functional; conditions: ATCC 66027, 48 h; outline: as §1
# Trichomonas vaginalis [8] = assay: Antitrichomonas activity against metronidazole-resistant Trichomonas vaginalis CDC085 ATCC 50143 assessed as decrease in cell viability after 48 hrs by trypan blue exclusion method; type: functional; conditions: CDC085 ATCC 50143, 48 h
# Candida albicans [9] = assay: Antifungal activity against Candida albicans ATCC 14053 after 48 hrs by broth microdilution method; type: functional; conditions: ATCC 14053, 48 h; outline: as §1
# [10] = Selectivity index, ratio of IC50 for human HeLa cells to MIC for metronidazole-susceptible Trichomonas vaginalis; type: toxicity; conditions: read-out: Selectivity Index
# Nakaseomyces glabratus = assay: Antifungal activity against Candida glabrata ATCC 2001 after 48 hrs by broth microdilution method; type: functional; conditions: ATCC 2001, 48 h; outline: as §1
# Candida parapsilosis = assay: Antifungal activity against Candida parapsilosis ATCC 22019 after 48 hrs by broth microdilution method; type: functional; conditions: Lodderomyces parapsilosis, ATCC 22019, 48 h; outline: as §1
# Trichomonas vaginalis [11] = assay: Potency index, ratio of metronidazole MIC to test compound MIC for metronidazole-resistant Trichomonas vaginalis CDC085 ATCC 50143; type: functional
# Cryptococcus neoformans = assay: Antifungal activity against Cryptococcus neoformans after 48 hrs by broth microdilution method; type: functional; outline: as §1
SMILES,MIC (Candida albicans [1]) [µM],selectivity ratio [2],MIC (Candida albicans [3]) [µM],MIC (Candida albicans [4]) [µM],IC50 (HeLa) [mM],MIC (Sporothrix schenckii) [µM],MIC [5] [µM],MIC (Trichomonas vaginalis [6]) [µM],MIC (Candida albicans [7]) [µM],MIC (Trichomonas vaginalis [8]) [µM],MIC (Candida albicans [9]) [µM],selectivity ratio [10],MIC (Nakaseomyces glabratus) [µM],MIC (Candida parapsilosis) [µM],Ratio (Trichomonas vaginalis [11]),MIC (Cryptococcus neoformans) [µM]
CN(C)C(=S)SC(=S)N1CCN(c2cccc(Cl)c2)CC1,> 139,18,34.7,69.3,> 5,34.7,34.7,139,> 139,278,> 139,36,> 139,8.66,1.3 - 9.5,139
CCCCNC(=S)N1CCN(C(=S)SC(=S)N(C)C)CC1,> 137,20,137,> 137,2.84,137,137,68.5,> 137,137,> 137,41,> 137,137,1.3 - 11.2,> 137
CCCCSC(=S)N1CCN(C(=S)SC(=S)N(C)C)CC1,> 131,> 7,16.3,131,> 5,32.7,32.7,262,32.7,654,131,> 19,131,8.16,,65.3
CN(C)C(=S)SC(=S)N1CCN(c2cccc(Cl)c2Cl)CC1,> 127,12,31.7,63.5,1.59,15.9,15.9,63.5,> 127,127,> 127,25,> 127,31.7,1.3 - 9.5,127
CN(C)C(=S)SC(=S)N(C)C [BIS(DIMETHYLAMINETHIOCARBONYL)MONOSULFIDE],120,> 20,120,120,> 5,60.1,60.1,60.1,60.1,240,120,> 83,60.1,120,1.3 - 11.2,240
CN(C)C(=S)SC(=S)N1CCCCC1,50.4,> 50,101,50.4,> 5,101,101,25.2,50.4,101,25.2,> 200,50.4,101,1.5 - 3.8,202
CSC(=S)N1CCN(C(=S)SC(=S)N(C)C)CC1,> 147,> 7,> 147,> 147,> 5,147,147,294,> 147,735,> 147,> 17,> 147,36.8,,> 147
CCCCN1CCN(C(=S)SC(=S)N(C)C)CC1,163,50,163,81.7,4.1,163,163,20.4,81.7,81.7,163,200,163,163,1.3 - 9.5,163
CCN(C)C(=S)SC(=S)N(C)C,113,9,113,56.3,2.07,56.3,56.3,113,28.1,225,113,18,113,113,1.5 - 3.8,225
CN(C)C(=S)SC(=S)N1CCN(C(=S)SCc2ccccc2)CC1,> 120,> 41,30,120,> 5,60.1,60.1,60.1,30,120,120,> 83,120,7.5,1.3 - 11.2,60.1
CN1CCN(C(=S)SC(=S)N(C)C)CC1,190,12,95,95,1.22,95,95,47.5,47.5,95,95,26,190,190,1.3 - 9.5,190
CN(C)C(=S)SC(=S)N1CCCC1,53.4,29,107,53.4,3.09,53.4,53.4,26.7,53.4,107,26.7,115,53.4,107,1.5 - 3.8,214
CN(C)C(=S)SC(=S)N1CCN(C(=S)SCCCC#N)CC1,> 127,> 39,> 127,> 127,> 5,127,127,63.6,> 127,127,> 127,> 79,> 127,> 127,1.3 - 11.2,> 127
CCSC(=S)N1CCN(C(=S)SC(=S)N(C)C)CC1,141,15,17.6,70.5,4.48,35.2,35.2,141,70.5,282,141,31,> 141,8.81,1.3 - 11.2,141
COc1ccccc1N1CCN(C(=S)SC(=S)N(C)C)CC1,> 140,6,> 140,140,4.33,140,140,281,70.2,702,> 140,15,> 140,70.2,1.3 - 9.5,> 140
CC1CCCN(C(=S)SC(=S)N(C)C)C1 (stereo not given),95.4,30,23.9,47.7,2.9,23.9,23.9,47.7,47.7,95.4,95.4,60,95.4,23.9,1.5 - 3.8,47.7
CN(C)C(=S)SC(=S)N1CCN(C(=S)NCCc2ccccc2)CC1,> 121,> 20,> 121,> 121,> 5,> 121,> 121,60.5,> 121,242,> 121,> 83,> 121,> 121,1.3 - 11.2,> 121
CCN(CC)C(=S)SC(=S)N(C)C,> 212,> 47,53,106,> 5,26.5,26.5,53,53,106,> 212,> 94,> 212,26.5,1.5 - 3.8,106
OC(Cn1cncn1)(Cn1cncn1)c1ccc(F)cc1F [FLUCONAZOLE],3.26,,3.26,,,6.53,> 105,,1.63,,0.39,,13.1,6.53,,6.53
CN(C)C(=S)SC(=S)N1CCOCC1,25,10,200,50,4,100,100,100,100,400,50,40,100,200,,200
